For eight molecules, Activity results are on record in ChEMBL document CHEMBL3244405, “Imidazo[4,5-f]quinolines. 4. Synthesis and anthelmintic activity of a series of imidazo[4,5-f]quinolin-9-ols” (J Med Chem, 1978).

Data set [1] relates to Rodentolepis nana. Put plainly: Anthelmintic activity against Hymenolepis nana infected in mouse assessed as reduction in worm burden at 300 mg/kg bid for 5 days relative to control. Format: functional. The arrangement: scale not given: the % may be the effect or the level left. In outline:
(§1)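 Mice carried the tapeworm *H. nana* and were dosed at 300, 100, 50, 25, 10, 5 or 2.5 mg/kg. Activity was read as percent reduction in worm burden, and significance was tested by Mann-Whitney U test. The rest of the procedure follows an earlier publication.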

For data set [2], the system named is Rodentolepis nana. Put plainly: Anthelmintic activity against Hymenolepis nana infected in mouse assessed as reduction in worm burden at 100 mg/kg bid for 5 days relative to control. The format is functional. The gist of the method:
as §1

The test system of data set [3] is Rodentolepis nana. Put plainly: Anthelmintic activity against Hymenolepis nana infected in mouse assessed as reduction in worm burden at 10 mg/kg bid for 5 days relative to control. Format: functional. In outline:
as §1

Data set [4] deals with Rodentolepis nana. The experiment in a line: Anthelmintic activity against Hymenolepis nana infected in mouse assessed as reduction in worm burden at 50 mg/kg bid for 5 days relative to control. The format is functional. The arrangement: scale not given: the % may be the effect or the level left. In outline:
as §1

Data set [5] has as its system Rodentolepis nana. Put plainly: Anthelmintic activity against Hymenolepis nana infected in mouse assessed as reduction in worm burden at 25 mg/kg bid for 5 days relative to control. Also on record: scale not given: the % may be the effect or the level left. Format: functional. In outline:
as §1

In data set [6] the test system is Syphacia obvelata. The experiment in a line: Anthelmintic activity against Syphacia obvelata infected in mouse assessed as reduction in worm burden at 10 mg/kg bid for 5 days relative to control. The format is functional. The arrangement: scale not given: the % may be the effect or the level left.
In data set [7] the test system is Canis familiaris. The experiment in a line: Toxicity in beagle dog assessed as emesis at 50 to 150 mg/kg, po. The arrangement: dose 50-150 mg/kg, route oral. Format: organism-based, Canis lupus familiaris. The following applies: in vivo. The gist of the method:
(§2)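 Beagles infected with *T. pisiformis*, aged from puppies to 2–3 years, received single oral doses of 50–150 mg/kg body weight. Readouts were worm clearance plus observation for emesis and other untoward clinical signs.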

Data set [8] concerns Taenia pisiformis. Put plainly: Anthelmintic activity against Taenia pisiformis infected in beagle dog assessed as complete parasite clearance at 50 to 150 mg/kg, po after 10 days. The format is functional, organism-based. The gist of the method: as §2
Data set [9] relates to Syphacia obvelata. The experiment in a line: Anthelmintic activity against Syphacia obvelata infected in mouse assessed as complete parasite clearance at 50 mg/kg bid for 5 days. The format is functional, organism-based. The arrangement: dose 50 mg/kg.
For data set [10], the system named is Canis familiaris. The experiment in a line: Toxicity in beagle dog assessed as untoward clinical signs at 50 to 150 mg/kg, po. Format: organism-based, Canis lupus familiaris. Also on record: dose 50-150 mg/kg, route oral. As to conditions: in vivo. In outline: as §2
Data set [11] relates to Rodentolepis nana. Put plainly: Anthelmintic activity against Hymenolepis nana infected in mouse assessed as reduction in worm burden at 5 mg/kg bid for 5 days relative to control. The format is functional. Also on record: scale not given: the % may be the effect or the level left. The gist of the method: as §1
Data set [12] concerns Rodentolepis nana. Put plainly: Anthelmintic activity against Hymenolepis nana infected in mouse assessed as reduction in worm burden at 2.5 mg/kg bid for 5 days relative to control. Format: functional. The arrangement: scale not given: the % may be the effect or the level left. In outline:
as §1

For data set [13], the system named is Taenia crassiceps. The experiment in a line: Anthelmintic activity against Taenia crassiceps infected in beagle dog assessed as complete parasite clearance at 100 mg/kg after 9 days. The format is functional, organism-based. The arrangement: dose 100 mg/kg. The gist of the method: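 Dogs received a recently isolated *T. crassiceps* strain as 40 cysts per dog, taken from mice and given perorally in gelatin capsules to young beagles. On day 37, drug was given in gelatin capsules, three dogs per test. Dogs were sacrificed 9 days after treatment, and intestinal scolices were counted as worms recovered at necropsy.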

In data set [14] the test system is Moniezia. Put plainly: Anthelmintic activity against Moniezia species infected in sheep assessed as complete parasite clearance at 50 mg/kg for 3 days administered as drench solution. The format is functional, organism-based. The arrangement: dose 50 mg/kg. The gist of the method: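 Sheep were naturally infected. Drug was mixed with water and sonified to a creamy consistency, then given as a drench. Animals were sacrificed 3 days after dosing and the intestines were examined for worms.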

The subject of data set [15] is Mus musculus. Put plainly: Toxicity in mouse infected with Hymenolepis nana at 300 mg/kg bid for 5 days. Format: organism-based. The arrangement: dose 300 mg/kg. The following applies: in vivo, 120 h.

Calls of active or inactive are those of the source. The rule behind the calls is not given here.

Consider `Cc1ccc(-c2nc3ccc4nc(C)cc(O)c4c3[nH]2)cc1`, for which the Activity in data set [1] is 70%. Also, the result in [2] was inactive.
`Cc1cc(O)c2c(ccc3nc(-c4ccccc4)[nH]c32)n1`: the Activity is 100% in data set [1], 93% in data set [2], 94% in data set [4] and 77% in data set [5]. For the same molecule, in data set [3], the outcome was inactive.
Take `Oc1cc(-c2ccccc2)nc2ccc3nc(-c4ccccc4)[nH]c3c12`: the values for the Activity in data set [1], in [2] and in data set [4] were 100%, 100% and 82%, respectively. Besides, in [5], the result was inactive.
Regarding `Cc1cc(O)c2c(ccc3nc(-c4ccccc4Cl)[nH]c32)n1`, the figures for the Activity in [1], in data set [2] and in data set [4] were 100%, 100% and 75%, respectively. Moreover, in data set [5], the result was inactive.
`Oc1c2c(nc3ccc4nc(-c5ccccc5)[nH]c4c13)CCC2`: the Activity stood at 100% in [1], 100% in data set [2] and 41% in data set [4]. For the same molecule, the result in data set [5] was inactive.
Take `Cc1nc2ccc3nc(-c4ccccc4)[nH]c3c2c(O)c1C`: the Activity in data set [1] worked out at 100%; in [2], 100%; in data set [4], 94%. Also, the result in [5] was inactive.
On to `Cc1cc(O)c2c(ccc3nc(-c4ccco4)[nH]c32)n1` [FURODAZOLE], for which the Activity is recorded as 100% in data set [1]; 75% in [3]; 68% in [6]; “Toxic” in data set [7]; 100% in data set [2]; “Toxic” in data set [10]. For the same molecule, the Activity is 100% in data set [4], 57% in data set [11], 35% in data set [12] and 100% in data set [5]. The outcome in [8], in [9], in data set [13] and in [14] was Active.
Take `CCCCCCOc1ccc(C(=N)N(CCCC)CCCC)c2ccccc12` [BUNAMIDINE]: the result in data set [3] was inactive. The Activity in [2] is reported as 100%; in [4] it was 59%; in data set [15] it was “Toxic”; in data set [5], 30%.
